Measurements reported in ChEMBL document CHEMBL5303300, “EUbOPEN Chemogenomics Library - Multiplex” (2023).
Where “and” joins values, the source holds several entries; their conditions need not be identical. Equal values may be shown once.

Assays:
Fibroblast = assay: Multiplex assay against human fibroblast; format: toxicity, cell-based; conditions: number of replicates 2
How it was run: (§1)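 Hoechst33342, BioTracker Green Microtubule Cytoskeleton Dye, MitoTracker Red and Annexin V Alexa Fluor 680 were added to live cells at seeding, and imaging on a CQ1 microscope at 37°C and 5% CO2 followed compound addition. Gating by CellPathfinder machine learning separated cells into Hoechst high-intensity objects or normal cells, then normal cells into healthy, pyknosed or fragmented nuclei, then pyknosed cells into mitotic or apoptotic. Per cents of healthy-nucleus cells are reported for the tubulin, mitochondrial-mass and membrane-permeability phenotypes.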

U2OS = assay: Multiplex assay against U2OS; format: toxicity, cell-based; conditions: human, number of replicates 2; how it was run: as §1
[1] = 24 h, 1 µM, compound concentration 1 uM
[2] = 24 h, 10 µM, compound concentration 10 uM
[3] = 48 h, 1 µM, compound concentration 1 uM
[4] = 48 h, 10 µM, compound concentration 10 uM
[5] = 12 h, 1 µM, compound concentration 1 uM
[6] = 12 h, 10 µM, compound concentration 10 uM

CN(C)C/C=C/C(=O)Nc1ccc(C(=O)N2CCCC(Nc3ncc(Cl)c(-c4c[nH]c5ccccc45)n3)C2)cc1 (configuration not stated)
Population Membrane Permeable-Phenotype (%) (Fibroblast; [1]): 10% and 8%
Population Mitochondria Different-Phenotype (%) (Fibroblast; [1]): 2% and 1%
Population Mitotic Cells (%) (Fibroblast; [1]): 23% and 28%
Population Normal (%) (Fibroblast; [1]): 100%
Population Pyknosed Nuclei (%) (Fibroblast; [1]): 33% and 31%
Population Tubulin-Different-Phenotype (%) (Fibroblast; [1]): 18% and 19%
Total Cell Count (Fibroblast; [1]): 151 and 166
Population Apoptotic (%) (Fibroblast; [2]): 78% and 64%
Population Fragmented Nuclei (%) (Fibroblast; [2]): 8% and 14%
Population Healthy Nuclei (%) (Fibroblast; [2]): 30% and 41%
Population Hoechst High Intensity Objects (%) (Fibroblast; [2]): 1%
Population Membrane Permeable-Phenotype (%) (Fibroblast; [2]): 2% and 8%
Population Mitochondria Different-Phenotype (%) (Fibroblast; [2]): 43% and 36%
Population Mitotic Cells (%) (Fibroblast; [2]): 21% and 35%
Population Normal (%) (Fibroblast; [2]): 98%
Population Pyknosed Nuclei (%) (Fibroblast; [2]): 61% and 43%
Population Tubulin-Different-Phenotype (%) (Fibroblast; [2]): 72% and 71%
Total Cell Count (Fibroblast; [2]): 125 and 173
Population Apoptotic (%) (Fibroblast; [3]): 79% and 85%
Population Fragmented Nuclei (%) (Fibroblast; [3]): 11% and 14%
Population Healthy Nuclei (%) (Fibroblast; [3]): 47% and 50%
Population Hoechst High Intensity Objects (%) (Fibroblast; [3]): 0%
Population Membrane Permeable-Phenotype (%) (Fibroblast; [3]): 19% and 17%
Population Mitochondria Different-Phenotype (%) (Fibroblast; [3]): 1% and 5%
Population Mitotic Cells (%) (Fibroblast; [3]): 20% and 14%
Population Normal (%) (Fibroblast; [3]): 100% and 99%
Population Pyknosed Nuclei (%) (Fibroblast; [3]): 41% and 35%
Population Tubulin-Different-Phenotype (%) (Fibroblast; [3]): 27% and 20%
Total Cell Count (Fibroblast; [3]): 161 and 139
Population Apoptotic (%) (Fibroblast; [4]): 92% and 87%
Population Fragmented Nuclei (%) (Fibroblast; [4]): 11% and 14%
Population Healthy Nuclei (%) (Fibroblast; [4]): 15% and 21%
Population Hoechst High Intensity Objects (%) (Fibroblast; [4]): 0%
Population Mitochondria Different-Phenotype (%) (Fibroblast; [4]): 22% and 28%
Population Mitotic Cells (%) (Fibroblast; [4]): 7% and 12%
Population Normal (%) (Fibroblast; [4]): 99%
Population Pyknosed Nuclei (%) (Fibroblast; [4]): 73% and 63%
Population Tubulin-Different-Phenotype (%) (Fibroblast; [4]): 83% and 74%
Total Cell Count (Fibroblast; [4]): 117 and 161
Population Apoptotic (%) (U2OS; [5]): 28% and 47%
Population Healthy Nuclei (%) (U2OS; [5]): 61% and 77%
Population Hoechst High Intensity Objects (%) (U2OS; [5]): 0%
Population Membrane Permeable-Phenotype (%) (U2OS; [5]): 7% and 3%
Population Mitochondria Different-Phenotype (%) (U2OS; [5]): 3%
Population Mitotic Cells (%) (U2OS; [5]): 71% and 52%
Population Normal (%) (U2OS; [5]): 100%
Population Pyknosed Nuclei (%) (U2OS; [5]): 16% and 15%
Population Tubulin-Different-Phenotype (%) (U2OS; [5]): 88% and 93%
Population Apoptotic (%) (U2OS; [6]): 66% and 86%
Population Fragmented Nuclei (%) (U2OS; [6]): 20% and 10%
Population Healthy Nuclei (%) (U2OS; [6]): 44% and 40%
Population Hoechst High Intensity Objects (%) (U2OS; [6]): 0%
Population Membrane Permeable-Phenotype (%) (U2OS; [6]): 0% and 22%
Population Mitotic Cells (%) (U2OS; [6]): 33% and 13%
Population Normal (%) (U2OS; [6]): 100% and 99%
Population Pyknosed Nuclei (%) (U2OS; [6]): 36% and 48%
Population Tubulin-Different-Phenotype (%) (U2OS; [6]): 81% and 57%
Population Apoptotic (%) (U2OS; [1]): 70% and 76%
Population Fragmented Nuclei (%) (U2OS; [1]): 19% and 8%
Population Healthy Nuclei (%) (U2OS; [1]): 52% and 67%
Population Hoechst High Intensity Objects (%) (U2OS; [1]): 0%
Population Membrane Permeable-Phenotype (%) (U2OS; [1]): 10% and 3%
Population Mitochondria Different-Phenotype (%) (U2OS; [1]): 0% and 1%
Population Mitotic Cells (%) (U2OS; [1]): 30% and 23%
Population Normal (%) (U2OS; [1]): 100%
Population Pyknosed Nuclei (%) (U2OS; [1]): 27% and 23%
Population Tubulin-Different-Phenotype (%) (U2OS; [1]): 89% and 95%
Population Apoptotic (%) (U2OS; [2]): 93% and 80%
Population Fragmented Nuclei (%) (U2OS; [2]): 8% and 17%
Population Hoechst High Intensity Objects (%) (U2OS; [2]): 5% and 0%
Population Membrane Permeable-Phenotype (%) (U2OS; [2]): 58% and 22%
Population Normal (%) (U2OS; [2]): 94% and 100%
Population Pyknosed Nuclei (%) (U2OS; [2]): 80% and 43%
Population Tubulin-Different-Phenotype (%) (U2OS; [2]): 76% and 100%
Population Apoptotic (%) (U2OS; [3]): 90% and 83%
Population Fragmented Nuclei (%) (U2OS; [3]): 12% and 7%
Population Healthy Nuclei (%) (U2OS; [3]): 74% and 75%
Population Hoechst High Intensity Objects (%) (U2OS; [3]): 0%
Population Membrane Permeable-Phenotype (%) (U2OS; [3]): 3% and 5%
Population Mitochondria Different-Phenotype (%) (U2OS; [3]): 1% and 3%
Population Mitotic Cells (%) (U2OS; [3]): 10% and 16%
Population Normal (%) (U2OS; [3]): 100%
Population Pyknosed Nuclei (%) (U2OS; [3]): 13% and 16%
Population Tubulin-Different-Phenotype (%) (U2OS; [3]): 98% and 97%
Population Apoptotic (%) (U2OS; [4]): 92% and 69%
Population Healthy Nuclei (%) (U2OS; [4]): 13% and 20%
Population Hoechst High Intensity Objects (%) (U2OS; [4]): 1% and 0%
Population Membrane Permeable-Phenotype (%) (U2OS; [4]): 91% and 40%
Population Mitochondria Different-Phenotype (%) (U2OS; [4]): 83% and 60%
Population Normal (%) (U2OS; [4]): 98% and 100%
Population Pyknosed Nuclei (%) (U2OS; [4]): 79% and 52%
Population Tubulin-Different-Phenotype (%) (U2OS; [4]): 100%
